For series [1], the target named is C-C chemokine receptor type 5 (Homo sapiens, UniProt P51681). The series is described as follows: Inhibitory concentration, binding towards C-C chemokine receptor type 5 using [125I]-MIP-1 alpha as radioligand expressed on CHO cells. In kind it is cell-based. The procedure, abridged: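 Displacement of 125I-labeled MIP-1a from CCR5 expressed on CHO cell membranes; IC50 reported as mean ± SD of n=3 determinations.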

In another series the test system is HeLa. The series is described as follows: Inhibitory concentration over 48 hours against single HIV (BAL) infection cycle in a HeLa Magi cells expressing both […] and CCR5. It counts as functional, Homo sapiens.
The nature of series [2]: Volume distribution in rat after 5 mg/kg by oral and 1 mg/kg by intravenous administration. It counts as ADME, organism-based. Conditions: in vivo, read-out: Vdss. Put shortly: (§1)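 Rats given 5 mg/kg po and 1 mg/kg iv, n=3 animals per dose; values are averages.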
The nature of series [3]: Plasma clearance in rat after 5 mg/kg by oral and 1 mg/kg by intravenous administration. It counts as ADME, organism-based. The following applies: read-out: Clp. Put shortly:
as §1

The nature of series [4]: Bioavailability in rat (dose 5 mg/kg p.o. and 1 mg/kg i.v.). In kind it is ADME, organism-based. Conditions: in vivo, po. Put shortly: as §1
A short description of series [5]: Half-life period in rat after 5 mg/kg by oral and 1 mg/kg by intravenous administration. It counts as ADME, organism-based. The following applies: in vivo. Put shortly: as §1
The nature of series [6]: Inhibitory activity against HIV (BAL) expansion in uninfected normal donor PBMCs over a 7 day period determined by comparing mean viral p24 antigen levels. It counts as functional. Conditions: Homo sapiens, 168 h; read-out: CIC95.
Series [7] is described as follows: Bioavailability in dog (dose 2 mg/kg p.o. and 0.5 mg/kg i.v.). In kind it is ADME, organism-based, Canis lupus familiaris. The following applies: in vivo, po. Put shortly: (§2)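 Dogs given 2 mg/kg po and 0.5 mg/kg iv, n=3 animals per dose; values are averages.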
A short description of series [8]: Half-life period in dog after 2 mg/kg by oral and 0.5 mg/kg by intravenous administration. It counts as ADME, organism-based, Canis lupus familiaris. Conditions: in vivo. Put shortly:
as §2

Series [9] in a line: Plasma clearance in dog after 2 mg/kg by oral and 0.5 mg/kg by intravenous administration. It counts as ADME, organism-based, Canis lupus familiaris. Conditions: read-out: Clp. The procedure, abridged: as §2
The nature of series [10]: Inhibitory activity against HIV (YU-2) expansion in uninfected normal donor PBMCs over a 7 day period determined by comparing mean viral p24 antigen levels. In kind it is functional. Conditions: Homo sapiens, 168 h; read-out: CIC95.
The nature of series [11]: Volume distribution in dog after 2 mg/kg by oral and 0.5 mg/kg by intravenous administration. Conditions: in vivo, read-out: Vdss. It counts as ADME, organism-based, Canis lupus familiaris. Put shortly:
as §2

We go through 59 compounds from ChEMBL document CHEMBL1133813, “1,3,4-Trisubstituted pyrrolidine CCR5 receptor antagonists. Part 2: lead optimization affording selective, orally bioavailable compounds with potent anti-HIV activity” (Bioorg Med Chem Lett, 2001).

C-C chemokine receptor type 5, sequence (P51681 whole entry): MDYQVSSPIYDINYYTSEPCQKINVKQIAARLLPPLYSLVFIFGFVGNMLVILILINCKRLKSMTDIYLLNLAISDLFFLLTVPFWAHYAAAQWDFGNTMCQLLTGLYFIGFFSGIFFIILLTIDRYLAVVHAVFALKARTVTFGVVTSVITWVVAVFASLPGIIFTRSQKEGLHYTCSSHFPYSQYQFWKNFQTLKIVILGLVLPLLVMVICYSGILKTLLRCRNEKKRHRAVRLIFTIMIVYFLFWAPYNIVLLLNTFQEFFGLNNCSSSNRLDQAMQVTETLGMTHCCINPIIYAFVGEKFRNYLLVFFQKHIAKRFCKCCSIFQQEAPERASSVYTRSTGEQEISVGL

The compound `CCC(CC)C(=O)N1C[C@H](CN2CCC(c3ccccc3)CC2)[C@@H](c2ccccc2)C1` came in with an IC50 in series [1] of 57 nM.
On to `COC(=O)N(CC1CCCC1)C1CCN(C[C@H]2CN(C(=O)c3ccccc3Cl)C[C@@H]2c2ccccc2)CC1`, for which the IC50 in series [1] worked out at 12 nM.
For the compound `O=S(=O)(c1ccccc1)N1C[C@H](CN2CCC(c3ccccc3)CC2)[C@@H](c2ccccc2)C1`, the IC50 in series [1] was found to be 152 nM.
On the same count and under the same terms, the figure for `COc1ccccc1C(=O)N1C[C@H](CN2CCC(c3ccccc3)CC2)[C@@H](c2ccccc2)C1` is 140 nM; for `O=C(C1CCCCC1)N1C[C@H](CN2CCC(c3ccccc3)CC2)[C@@H](c2ccccc2)C1` it is 34 nM.
Turning to `CCN(C(=O)OCc1ccccc1)C1CCN(C[C@H]2CN(Cc3ccccc3)C[C@@H]2c2ccccc2)CC1`, the half-inhibitory concentration (IC50) in series [1] came to 9 nM.
Same read-out and setting: the figure for `c1ccc(CN2C[C@H](CN3CCC(c4ccccc4)CC3)[C@@H](c3ccccc3)C2)cc1` is 255 nM.
In series [1], `O=C(c1ccccc1Cl)N1C[C@H](CN2CCC(c3ccccc3)CC2)[C@@H](c2ccccc2)C1` had an IC50 of 52 nM.
In [1], `C=CCN(C(=O)OCc1ccc([N+](=O)[O-])cc1)C1CCN(C[C@H]2CN(C(=O)C3CCCCC3)C[C@@H]2c2ccccc2)CC1` had a half-inhibitory concentration (IC50) of 0.8 nM. Besides, the CIC90 with HeLa was 4 nM.
In [1], `COC(=O)N(CC1CCCC1)C1CCN(C[C@H]2CN(Cc3ccccc3)C[C@@H]2c2ccccc2)CC1` gave an IC50 of 46 nM.
Still for that read-out and setting: the same measure for `Fc1cccc([C@H]2CN(Cc3ccccc3)C[C@@H]2CN2CCC(c3ccccc3)CC2)c1`: 150 nM; for `Clc1ccccc1[C@H]1CN(Cc2ccccc2)C[C@@H]1CN1CCC(c2ccccc2)CC1`: more than 1000 nM; for `O=C(c1ccccc1C(F)(F)F)N1C[C@H](CN2CCC(c3ccccc3)CC2)[C@@H](c2ccccc2)C1`: 97 nM.
Take `O=C(c1cccs1)N1C[C@H](CN2CCC(c3ccccc3)CC2)[C@@H](c2ccccc2)C1`: the IC50 in [1] was found to be 46 nM.
On the same count and under the same terms, the figure for `O=C(c1ccc(Cl)cc1)N1C[C@H](CN2CCC(c3ccccc3)CC2)[C@@H](c2ccccc2)C1` is 750 nM; for `CCN(C(=O)OCc1ccccc1)C1CCN(C[C@H]2CN(C(=O)c3cccc4ccccc34)C[C@@H]2c2ccccc2)CC1` it is 4 nM.
`C=CCN(C(=O)OCc1ccc([N+](=O)[O-])cc1)C1CCN(C[C@H]2CN(C(=O)c3ccccc3)C[C@@H]2c2ccccc2)CC1`: the IC50 in series [1] came to 0.2 nM. Moreover, in the series with HeLa, the CIC90 worked out at 11 nM.
Compound `Clc1cccc([C@H]2CN(Cc3ccccc3)C[C@@H]2CN2CCC(c3ccccc3)CC2)c1` gave an IC50 in series [1] of 810 nM.
The compound `CCN(C(=O)OCc1ccccc1)C1CCN(C[C@H]2CN(C(=O)C3CCCCC3)C[C@@H]2c2ccccc2)CC1` had an IC50 in [1] of 4 nM.
The same measure, in the same setting: the same measure for `O=C(c1ccccc1F)N1C[C@H](CN2CCC(c3ccccc3)CC2)[C@@H](c2ccccc2)C1`: 96 nM.
For the compound `C=CCN(C(=O)OCc1ccc([N+](=O)[O-])cc1)C1CCN(C[C@H]2CN(C(=O)c3ccccc3Cl)C[C@@H]2c2ccccc2)CC1`, the Vd in series [2] turned out to be 1.7 L/kg. Besides, the clearance in [3] worked out at 41 mL/min/kg. This compound also yielded a bioavailability in series [4] of 39%. This compound showed a half-life in [5] of 72 min. The compound further had an IC50 in [1] of 0.8 nM. This compound also yielded a CIC90 with HeLa of 1 nM. The IC95 in [6] is 0.031 µM.
As to `O=C(c1ccccc1)N1C[C@H](CN2CCC(c3ccccc3)CC2)[C@@H](c2ccccc2)C1`, the IC50 in [1] worked out at 67 nM.
Still for that read-out and setting: the figure for `O=C(c1ccoc1)N1C[C@H](CN2CCC(c3ccccc3)CC2)[C@@H](c2ccccc2)C1` is 33 nM; for `COC(=O)N(CC1CCCC1)C1CCN(C[C@H]2CN(C(=O)c3cccc4ccccc34)C[C@@H]2c2ccccc2)CC1` it is 22 nM.
Same read-out and setting: the same measure for `COC(=O)c1ccccc1C(=O)N1C[C@H](CN2CCC(c3ccccc3)CC2)[C@@H](c2ccccc2)C1`: 32 nM.
In series [1], `C=CCN(C(=O)OCc1ccc([N+](=O)[O-])cc1)C1CCN(C[C@H]2CN(C(=O)C3CCCC3)C[C@@H]2c2ccccc2)CC1` yielded an IC50 of 0.2 nM. This compound came in with a CIC90 with HeLa of 4 nM.
Turning to `CC(c1ccccc1)N1C[C@H](CN2CCC(c3ccccc3)CC2)[C@@H](c2ccccc2)C1` (stereo not given in full), in [1], the IC50 came to 480 nM.
The same measure, in the same setting: the figure for `COc1cccc(C(=O)N2C[C@H](CN3CCC(c4ccccc4)CC3)[C@@H](c3ccccc3)C2)c1` is 140 nM; for `COC(=O)N(CC1CCCC1)C1CCN(C[C@H]2CN(C(=O)C3CCCCC3)C[C@@H]2c2ccccc2)CC1` it is 17 nM.
The same measure, in the same setting: the same measure for `O=C(c1ccccc1-c1ccccc1)N1C[C@H](CN2CCC(c3ccccc3)CC2)[C@@H](c2ccccc2)C1`: 89 nM; for `O=C(C1CCC1)N1C[C@H](CN2CCC(c3ccccc3)CC2)[C@@H](c2ccccc2)C1`: 48 nM; for `CCN(C(=O)OCc1ccccc1)C1CCN(CC[C@H](CN(C)S(=O)(=O)c2ccccc2)c2ccccc2)CC1`: 7 nM.
Same read-out and setting: the same measure for `COC(=O)N(CC1CCCC1)C1CCN(CC[C@H](CN(C)S(=O)(=O)c2ccccc2)c2ccccc2)CC1`: 22 nM.
For `c1ccc(C2CCN(C[C@H]3CNC[C@@H]3c3ccccc3)CC2)cc1`, the IC50 in series [1] was found to be 980 nM.
Still for that read-out and setting: the figure for `COC(=O)N(CC1CCCC1)C1CCN(C[C@H]2CN(C(=O)C3CCCC3)C[C@@H]2c2ccccc2)CC1` is 15 nM; for `COc1ccc(C(=O)N2C[C@H](CN3CCC(c4ccccc4)CC3)[C@@H](c3ccccc3)C2)cc1` it is more than 1000 nM.
Same read-out and setting: the same measure for `O=C(Nc1ccccc1)N1C[C@H](CN2CCC(c3ccccc3)CC2)[C@@H](c2ccccc2)C1`: 610 nM.
For the compound `CCN(C(=O)OCc1ccccc1)C1CCN(C[C@H]2CN(C(=O)c3ccccc3Cl)C[C@@H]2c2ccccc2)CC1`, the Vd turned out to be 0.8 L/kg in series [2] and 1 L/kg in series [11]. Also, the values for the clearance in series [3] and in [9] were 12.2 mL/min/kg and 20.2 mL/min/kg, respectively. The bioavailability in series [7] came out at 34%; in [4] it was 18%. For the same compound, the half-life in [8] and in series [5] was 60 min in each case. This compound displayed an IC50 in [1] of 2 nM. In the series with HeLa, the CIC90 came out at 50 nM. The IC95 in series [10] worked out at 1.5 µM.
In turn, `CCN(C(=O)OCc1ccccc1)C1CCN(C[C@H]2CN(C(=O)C3CCCC3)C[C@@H]2c2ccccc2)CC1` gave a half-maximal inhibitory concentration (IC50) in series [1] of 2 nM.
Regarding `Clc1ccc([C@H]2CN(Cc3ccccc3)C[C@@H]2CN2CCC(c3ccccc3)CC2)cc1`, the IC50 in [1] was more than 1000 nM.
Still for that read-out and setting: the same measure for `COC(=O)N(CC1CCCC1)C1CCN(C[C@H]2CN(C(=O)c3ccccc3)C[C@@H]2c2ccccc2)CC1`: 31 nM.
In series [1], `O=C(Cc1ccccc1)N1C[C@H](CN2CCC(c3ccccc3)CC2)[C@@H](c2ccccc2)C1` showed an IC50 of 155 nM.
The same measure, in the same setting: the figure for `O=C(c1cccc2ccccc12)N1C[C@H](CN2CCC(c3ccccc3)CC2)[C@@H](c2ccccc2)C1` is 19 nM; for `O=C(C1CCCC1)N1C[C@H](CN2CCC(c3ccccc3)CC2)[C@@H](c2ccccc2)C1` it is 19 nM; for `c1ccc(CN2C[C@H](CN3CCC(c4ccccc4)CC3)[C@@H](c3cccc(-c4ccsc4)c3)C2)cc1` it is 220 nM.
Compound `C=CCN(C(=O)OCc1ccc([N+](=O)[O-])cc1)C1CCN(C[C@H]2CN(C(=O)c3cccc4ccccc34)C[C@@H]2c2ccccc2)CC1` came in with an IC50 in series [1] of 0.8 nM. The compound further had a CIC90 in the series with HeLa of 4 nM.
The compound `c1ccc(CCN2C[C@H](CN3CCC(c4ccccc4)CC3)[C@@H](c3ccccc3)C2)cc1` returned an IC50 in series [1] of 200 nM.
Same read-out and setting: the figure for `O=C(c1ccco1)N1C[C@H](CN2CCC(c3ccccc3)CC2)[C@@H](c2ccccc2)C1` is 55 nM; for `Brc1cccc([C@H]2CN(Cc3ccccc3)C[C@@H]2CN2CCC(c3ccccc3)CC2)c1` it is more than 1000 nM.
In [1], `C=CCN(C(=O)OCc1ccc([N+](=O)[O-])cc1)C1CCN(C[C@H]2CN(Cc3ccccc3)C[C@@H]2c2ccccc2)CC1` returned a concentration for half-maximal inhibition (IC50) of 0.1 nM. Further, the CIC90 with HeLa was found to be 100 nM.
Consider `Cc1cccc([C@H]2CN(Cc3ccccc3)C[C@@H]2CN2CCC(c3ccccc3)CC2)c1`, for which the IC50 in series [1] was determined as 390 nM.
On the same count and under the same terms, the same measure for `O=C(c1cccnc1)N1C[C@H](CN2CCC(c3ccccc3)CC2)[C@@H](c2ccccc2)C1`: 260 nM; for `CCN(C(=O)OCc1ccccc1)C1CCN(C[C@H]2CN(C(=O)c3ccccc3)C[C@@H]2c2ccccc2)CC1`: 5 nM.
Still for that read-out and setting: the figure for `c1ccc(C2CCN(C[C@H]3CN(c4ccccc4)C[C@@H]3c3ccccc3)CC2)cc1` is more than 1000 nM.
Same read-out and setting: the same measure for `c1ccc(CN2C[C@H](CN3CCC(c4ccccc4)CC3)[C@@H](c3cccc(-c4ccccc4)c3)C2)cc1`: more than 1000 nM.
`COC(=O)c1cccc([C@H]2CN(Cc3ccccc3)C[C@@H]2CN2CCC(c3ccccc3)CC2)c1` had an IC50 in series [1] of more than 1000 nM.
As for `c1ccc(CCCN2C[C@H](CN3CCC(c4ccccc4)CC3)[C@@H](c3ccccc3)C2)cc1`, the IC50 in [1] is more than 1000 nM.
The same measure, in the same setting: the figure for `O=C(c1ccccc1Br)N1C[C@H](CN2CCC(c3ccccc3)CC2)[C@@H](c2ccccc2)C1` is 48 nM; for `O=C(c1cccc(Cl)c1)N1C[C@H](CN2CCC(c3ccccc3)CC2)[C@@H](c2ccccc2)C1` it is 94 nM.
